For assay [1], the target named is Metallo-beta-lactamase type 2 (Bacteria) (UniProt C7C422). Put plainly: Inhibition of NDM1 (unknown origin) expressed in Escherichia coli BL21(DE3) assessed as substrate hydrolysis at 100 uM by UV-Vis spectrophotometric analysis relative to control. In a few lines:
(§1)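 Single-point screen at 100 or 200 µM inhibitor against purified MBL (1–70 nM) with 150 µM imipenem or meropenem reporter substrate, 50 mM HEPES pH 7.5, 30 °C. Initial hydrolysis rate read by absorbance at 300 nm and compared with the uninhibited reaction. Triplicate.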

The nature of assay [2]: Binding affinity to VIM-2 (unknown origin) expressed in Escherichia coli BL21(DE3) assessed as inhibition constant by measuring rate of substrate hydrolysis by UV-Vis spectrophotometric analysis. In a few lines: (§2)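 Purified MBL (1–70 nM) with 150 µM imipenem or meropenem as reporter substrate, 50 mM HEPES pH 7.5, 30 °C. Hydrolysis followed by absorbance at 300 nm without and with inhibitor (0.5 µM–1 mM). Ki from the slope of v0/vi vs [I] under a competitive model, or from Dixon plots varying inhibitor and substrate. […] Triplicate, mean ± SD.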

Assay [3] deals with metallo-β-lactamase IMP-1 (Pseudomonas aeruginosa). The experiment in a line: Inhibition of IMP1 (unknown origin) expressed in Escherichia coli BL21(DE3) assessed as substrate hydrolysis at 100 uM by UV-Vis spectrophotometric analysis relative to control.
Assay [4] is described as follows: Binding affinity to VIM-4 (unknown origin) expressed in Escherichia coli BL21(DE3) assessed as inhibition constant by measuring rate of substrate hydrolysis by UV-Vis spectrophotometric analysis. An outline of the steps: as §2
The test system of assay [5] is metallo-β-lactamase VIM-2 (Pseudomonas aeruginosa). The experiment in a line: Inhibition of VIM-2 (unknown origin) expressed in Escherichia coli BL21(DE3) assessed as substrate hydrolysis at 100 uM by UV-Vis spectrophotometric analysis relative to control.
Assay [6] deals with Metallo-beta-lactamase type 2 (Bacteria, UniProt C7C422). Put plainly: Binding affinity to NDM1 (unknown origin) expressed in Escherichia coli BL21(DE3) assessed as inhibition constant by measuring rate of substrate hydrolysis by UV-Vis spectrophotometric analysis. The note with it: read-out: Ki. In a few lines: as §2
Metallo-beta-lactamase type 2, sequence (C7C422 whole entry): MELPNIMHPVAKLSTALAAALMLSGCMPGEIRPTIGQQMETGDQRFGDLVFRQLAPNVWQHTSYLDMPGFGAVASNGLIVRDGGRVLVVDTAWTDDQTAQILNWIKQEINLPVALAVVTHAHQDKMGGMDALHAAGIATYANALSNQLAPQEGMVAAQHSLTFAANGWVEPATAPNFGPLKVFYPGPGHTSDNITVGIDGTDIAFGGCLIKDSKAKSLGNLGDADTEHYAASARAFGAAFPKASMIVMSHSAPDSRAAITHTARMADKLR
The target in assay [7] is Beta-lactamase VIM-1 (Bacteria, UniProt Q8GDC1). Put plainly: Binding affinity to VIM-1 (unknown origin) expressed in Escherichia coli BL21(DE3) assessed as inhibition constant by measuring rate of substrate hydrolysis by UV-Vis spectrophotometric analysis. An outline of the steps: as §2
Assay [8] has as its system metallo-β-lactamase IMP-1 (Pseudomonas aeruginosa). The experiment in a line: Inhibition of IMP1 (unknown origin) expressed in Escherichia coli BL21(DE3) assessed as substrate hydrolysis at 200 uM by UV-Vis spectrophotometric analysis relative to control.
For assay [9], the system named is metallo-β-lactamase VIM-2 (Pseudomonas aeruginosa). The experiment in a line: Inhibition of VIM-2 (unknown origin) expressed in Escherichia coli BL21(DE3) assessed as substrate hydrolysis at 200 uM by UV-Vis spectrophotometric analysis relative to control.
For assay [10], the target named is Metallo-beta-lactamase type 2 (Bacteria) (UniProt C7C422). Put plainly: Inhibition of NDM1 (unknown origin) expressed in Escherichia coli BL21(DE3) assessed as substrate hydrolysis at 200 uM by UV-Vis spectrophotometric analysis relative to control. An outline of the steps: as §1
Metallo-beta-lactamase type 2 (Bacteria), sequence (C7C422 whole entry): as above
Assay [11] deals with metallo-β-lactamase VIM-4 (Pseudomonas aeruginosa). The experiment in a line: Inhibition of VIM-4 (unknown origin) expressed in Escherichia coli BL21(DE3) assessed as substrate hydrolysis at 100 uM by UV-Vis spectrophotometric analysis relative to control.
The test system is the same in assay [12]. The experiment in a line: Inhibition of VIM-4 (unknown origin) expressed in Escherichia coli BL21(DE3) assessed as substrate hydrolysis at 200 uM by UV-Vis spectrophotometric analysis relative to control.
Assay [13] deals with Klebsiella pneumoniae. The experiment in a line: Antimicrobial synergistic activity against blaVIM-1-producing multidrug-resistant Klebsiella pneumoniae 7023 clinical isolate assessed as meropenem MIC at 32 ug/ml by CLSI based broth microdilution method (reference value: 16 ug/ml). Type of assay: functional. The note with it: dose 32 µg/ml.
Assay [14] relates to Escherichia coli. Put plainly: Synergistic antimicrobial activity against blaNDM-1-producing multidrug-resistant Escherichia coli SI-004M clinical isolate assessed as meropenem MIC at 32 ug/ml by CLSI based microdilution method (reference value: 64 ug/ml). It counts as functional. The note with it: dose 32 µg/ml. In general terms: In broth dilution the organism is exposed to a series of concentrations in liquid medium.

The test system of assay [15] is Klebsiella pneumoniae. The experiment in a line: Antimicrobial synergistic activity against blaVIM-4-producing multidrug-resistant Klebsiella pneumoniae VA416/02 clinical isolate assessed as meropenem MIC at 32 ug/ml by CLSI based broth microdilution method (reference value: 16 ug/ml). It counts as functional. The note with it: dose 32 µg/ml.
Assay [16] can be described thus: Binding affinity to IMP1 (unknown origin) expressed in Escherichia coli BL21(DE3) assessed as inhibition constant by measuring rate of substrate hydrolysis by UV-Vis spectrophotometric analysis. In a few lines:
as §2

For orientation: inhibition means the share of the control response that was lost under treatment. For `O=C(O)c1ccccc1CCn1c(-c2cccc(-c3ccccc3)c2)n[nH]c1=S`, the inhibition in [1] and in assay [3] was below 30% in each case. For the same molecule, the Ki in assay [2] amounted to 0.08 µM; in [4], 2.1 µM.
Consider `Oc1ccc(CCn2c(-c3ccccc3-c3ccccc3)n[nH]c2=S)c(O)c1`, for which the values for the inhibition in assay [5], in [3] and in assay [8] were 35%, below 30% and below 50%, respectively. In addition, the Ki worked out at 15.2 µM in assay [6], 60 µM in assay [4] and 27 µM in assay [7].
Regarding `FC(F)(F)c1ccc(CCn2c(-c3ccccc3)n[nH]c2=S)cc1`, the inhibition is below 30% in [5]; below 30% in assay [1]; below 50% in assay [9]; below 50% in assay [10]; below 30% in assay [3]; below 50% in assay [8].
Regarding `CC(Cn1c(-c2ccccc2)n[nH]c1=S)c1ccccc1` (stereo not drawn), the inhibition in assay [5] is below 30%; in assay [1] it was below 30%; in assay [11], below 30%; in assay [9], below 50%; in [12], below 50%; in assay [10], below 50%. The inhibition in assay [3] is 55%.
As for `COc1ccc(O)c(-c2n[nH]c(=S)n2CCc2ccc(OCc3ccccc3)cc2)c1`, the inhibition in assay [5] is below 30%; in assay [1] it was below 30%; in assay [9], below 50%; in assay [10], below 50%; in [3], 35%. Also, the Ki in [4] was found to be 0.54 µM; in [7], 11.1 µM.
With `O=C(O)c1ccc(-n2c(S)nnc2-c2ccccc2)cc1`, the inhibition in [1] was below 30%.
Regarding `S=c1[nH]nc(-c2ccc3ccccc3c2)n1CCc1ccccc1`, the inhibition in [5] is below 30%; in assay [1] it was below 30%; in assay [11], below 30%; in assay [9] it was below 50%; in assay [12], below 50%; in assay [10], below 50%. The inhibition in assay [3] is below 30%; in assay [8] it was below 50%. In addition, in [7], the Ki amounted to 3.7 µM.
Regarding `O=C(NCc1ccccc1)c1ccccc1CCn1c(-c2ccccc2)n[nH]c1=S`, the inhibition in [5] was below 30%; in assay [1], 45%; in [11], below 30%; in assay [9] it was below 50%; in assay [12], below 50%; in assay [3] it was 45%.
For orientation: MIC means the smallest concentration in the dilution series that meets the test's criterion for growth inhibition. As for `S=c1[nH]nc(-c2ccccc2)n1CCc1ccccc1`, the MIC is 2 mg/L in [13], 64 mg/L in assay [14] and 2 mg/L in assay [15]. For the same molecule, the inhibition is below 30% in assay [5]; below 30% in [1]; below 50% in [9]; below 50% in [10]; below 30% in assay [3]; below 50% in assay [8]. Also, the Ki in assay [4] amounted to 2.1 µM; in assay [7], 3.2 µM.
On to `Cc1ccccc1CCn1c(-c2ccccc2)n[nH]c1=S`, for which the inhibition in assay [5] is below 30%; in assay [1] it was below 30%; in [9], below 50%; in [10], below 50%; in assay [3] it was below 30%; in assay [8] it was below 50%.
Consider `Oc1ccc(CCn2c(-c3ccc4ccccc4c3)n[nH]c2=S)cc1`, for which the inhibition is below 30% in [5], below 30% in [1], below 50% in [9] and below 50% in assay [10]. Also, the Ki in assay [16] (read-out: Ki) was found to be 24 µM; in [4], 3.2 µM; in [7], 3.3 µM.
For the molecule `S=c1[nH]nc(-c2cccc(-c3ccccc3)c2)n1[C@@H]1C[C@H]1c1ccccc1`, the inhibition was below 30% in assay [5]; 69% in [1]; below 30% in assay [11]; below 50% in [9]; below 50% in [12]; below 30% in assay [3]. In assay [8], the inhibition is below 50%.
As for `Cc1ccccc1-c1n[nH]c(=S)n1CCc1ccc(O)cc1`, the inhibition was below 30% in assay [1], below 50% in assay [10] and 56% in assay [3]. Moreover, the Ki in assay [4] was found to be 1.6 µM.
As for `O=C1OC(Cn2c(-c3cccc(-c4ccccc4)c3)n[nH]c2=S)c2ccccc21` (stereo not drawn), the inhibition is below 30% in assay [5]; below 30% in [1]; below 50% in assay [9]; below 50% in [10]; below 30% in assay [3]; below 50% in assay [8].
As to `O=C1OC(Cn2c(-c3ccccc3)n[nH]c2=S)c2ccccc21` (stereo not drawn), the results for the MIC in [13], in assay [14] and in [15] were 2 mg/L, 64 mg/L and 2 mg/L, respectively. Further, the inhibition in assay [5] is below 30%; in assay [1], 51%; in [9], below 50%; in assay [3], below 30%; in assay [8] it was below 50%. The Ki in [4] amounted to 7.8 µM; in assay [7], 0.75 µM.
Turning to `S=c1[nH]nc(-c2cc(Cl)cc(Cl)c2)n1/N=C/c1ccc(OCc2ccccc2)cc1`, the inhibition in [5] is below 30%. In addition, the figures for the Ki in assay [16] (read-out: Ki) and in assay [4] were 0.1 µM and 0.6 µM, respectively.
With `Oc1ccc(CCn2c(-c3cc(-c4ccccc4)ccc3O)n[nH]c2=S)c(O)c1`, the minimal inhibitory concentration (MIC) came out at 1 mg/L in assay [13], 64 mg/L in assay [14] and 2 mg/L in [15]. Also, the inhibition in assay [1] is 38%; in assay [3], 44%. Moreover, the figures for the Ki in [2], in [4] and in assay [7] were 1.9 µM, 0.85 µM and 0.76 µM, respectively.
Consider `Cn1cccc1-c1n[nH]c(=S)n1CC1OC(=O)c2ccccc21` (stereo not drawn), for which the figures for the minimal inhibitory concentration (MIC) in [13], in assay [14] and in [15] were 2 mg/L, 32 mg/L and 2 mg/L, respectively. Besides, the inhibition is 38% in assay [5], 31% in [1] and 30% in assay [3]. Also, the Ki in assay [4] came out at 2.5 µM; in assay [7], 2.2 µM.
Consider `COc1ccc(O)c(-c2n[nH]c(=S)n2CCc2ccc(O)cc2)c1`, for which the minimal inhibitory concentration (MIC) in assay [13] and in assay [15] was 2 mg/L each time. The inhibition in assay [1] is below 30%; in [10] it was below 50%; in [3] it was below 30%; in [8] it was below 50%. In addition, the Ki in assay [2] came to 3.9 µM; in assay [4] it was 1.9 µM; in assay [7] it was 1.6 µM.
`S=c1[nH]nc(-c2ccc3ccccc3c2)n1[C@@H]1C[C@H]1c1ccccc1`: the inhibition is below 30% in [5]; below 30% in assay [1]; 35% in assay [11]; below 50% in assay [9]; below 50% in [10]; below 30% in assay [3]. Also, in [8], the inhibition was below 50%.
Turning to `Cc1ccccc1-c1n[nH]c(=S)n1CCc1ccccc1`, the MIC in assay [13] and in assay [15] was 4 mg/L in each case. Besides, the Ki in assay [16] (read-out: Ki(app)) stood at 14 µM; in [2] it was 9.4 µM; in [4], 2.4 µM; in assay [7], 3.3 µM. Also, the inhibition in assay [1] was below 30%; in [10], below 50%.
On to `Sc1nnc(-c2ccccc2)n1-c1ccccc1`, for which the inhibition in assay [1] was below 30%. Further, the Ki in [2] was found to be 16 µM; in assay [7] it was 3.2 µM.
For `O=C1OC(Cn2c(-c3ccc(-c4ccccc4)cc3)n[nH]c2=S)c2ccccc21` (stereo not drawn), the inhibition in assay [5] was below 30%; in assay [1], below 30%; in assay [9], below 50%; in assay [10], below 50%; in assay [3], 48%.
